The subject of experiment [1] is A2780. Put plainly: Induction of cell cycle arrest in human A2780 cells assessed as accumulation of cells in G2/M phase by measuring PLK1 phosphorylation on Thr210 incubated for 24 hrs by Western blotting analysis. The note with it: dose 0.02-0.2 µmol/L. In kind it is functional, cell-based. An outline of the steps:
(§1)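 A2780 ovarian carcinoma cells treated 24 h with a range of concentrations, with DMSO and nocodazole controls. 20 µg protein extract separated by SDS-PAGE and immunoblotted with chemiluminescent detection. Probed for total and phospho-Thr210 PLK1, phospho-Ser10 histone H3, phospho-Thr199 NPM and phospho-Tyr15 CDK1. Total NPM, tubulin and total CDK1 served as loading controls.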

For experiment [2], the target named is Serine/threonine-protein kinase PLK1 (Homo sapiens) (UniProt P53350). The experiment is described as follows: Inhibition of PLK1 in human A2780 cells assessed as increased Histone H3 phosphorylation on Ser10 by Western blotting analysis. Format: cell-based.
Experiment [3] relates to A2780. The experiment is described as follows: Induction of cell cycle arrest in human A2780 cells assessed as accumulation of cells in G2/M phase by measuring NPM phosphorylation on Thr199 incubated for 24 hrs by Western blotting analysis. In kind it is functional, cell-based. The note with it: dose 0.02-0.2 µmol/L. An outline of the steps: as §1
The test system of experiment [4] is A2780. Put plainly: Induction of cell cycle arrest in human A2780 cells assessed as accumulation of cells in G2/M phase by measuring CDK1 phosphorylation on Tyr15 incubated for 24 hrs by Western blotting analysis. In kind it is functional, cell-based. The settings on record: dose 0.02-0.2 µmol/L. In short, it runs like this: as §1
Experiment [5] addresses Serine/threonine-protein kinase PLK1 (Homo sapiens) (UniProt P53350). The experiment is described as follows: Inhibition of PLK1 in human A2780 cells assessed as increased NPM phosphorylation on Thr199 by Western blotting analysis. Format: cell-based.
The test system of experiment [6] is A2780. The experiment is described as follows: Induction of cell cycle arrest in human A2780 cells assessed as accumulation of cells in G2/M phase by measuring Histone H3 phosphorylation on Ser10 incubated for 24 hrs by Western blotting analysis. Format: functional, cell-based. The settings on record: dose 0.02-0.2 µmol/L. In short, it runs like this: as §1
In experiment [7] the target is Serine/threonine-protein kinase PLK1 (Homo sapiens) (UniProt P53350). Put plainly: Inhibition of PLK1 in human A2780 cells assessed as decreased TCTP phosphorylation on Ser46 by Western blotting analysis. The settings on record: time 1.0 hrs.
For experiment [8], the system named is A2780. Put plainly: Induction of cell cycle arrest in human A2780 cells assessed as accumulation of cells in G2/M phase by measuring upregulated PLK1 expression incubated for 24 hrs by Western blotting analysis. Format: functional, cell-based. The note with it: dose 0.02-0.2 µmol/L. In short, it runs like this: as §1
In another experiment the test system is HT-29. The experiment is described as follows: Antitumor activity against human HT-29 cells xenografted in nu/nu mouse assessed as tumor growth inhibition at 45 mg/kg, iv administered for 4 days relative to control. In kind it is functional. The settings on record: HT-29, 96 h, time 4 day, read-out: TGI.
Experiment [9] is described as follows: Antitumor activity against human Acute myeloid leukemic cell xenografted in nu/nu mouse assessed as increase in median survival time at 75 mg/kg, iv administered for 5 days and measured after 7 days in presence of NMS-P937 (reference value: 34 days). The settings on record: time 5 day. Format: functional, Leukemia cell.
Experiment [10] in a line: Antitumor activity against human Acute myeloid leukemic cell xenografted in nu/nu mouse assessed as increase in median survival time at 75 mg/kg, iv administered for 5 days and measured after 7 days (reference value: 34 days). Format: functional, Leukemia cell. The note with it: time 5 day.

Activity calls are given as the source filed them. The rule behind the calls is not given here.

Serine/threonine-protein kinase PLK1 (Homo sapiens), sequence (P53350 whole entry): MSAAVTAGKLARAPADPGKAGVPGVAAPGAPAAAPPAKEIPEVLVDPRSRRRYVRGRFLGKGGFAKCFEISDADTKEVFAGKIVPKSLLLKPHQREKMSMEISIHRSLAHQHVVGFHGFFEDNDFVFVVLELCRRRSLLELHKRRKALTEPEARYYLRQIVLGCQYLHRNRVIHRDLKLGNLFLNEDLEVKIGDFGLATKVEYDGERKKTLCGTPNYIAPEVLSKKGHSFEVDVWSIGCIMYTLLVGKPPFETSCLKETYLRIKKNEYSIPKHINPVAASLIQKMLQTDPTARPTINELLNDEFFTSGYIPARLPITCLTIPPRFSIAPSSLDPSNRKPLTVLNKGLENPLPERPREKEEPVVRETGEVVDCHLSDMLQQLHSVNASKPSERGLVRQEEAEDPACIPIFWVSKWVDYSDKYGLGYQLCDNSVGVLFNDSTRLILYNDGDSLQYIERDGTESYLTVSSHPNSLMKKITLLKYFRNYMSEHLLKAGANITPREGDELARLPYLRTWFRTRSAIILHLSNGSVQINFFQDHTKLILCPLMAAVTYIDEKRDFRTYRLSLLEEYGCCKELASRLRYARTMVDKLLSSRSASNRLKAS

As for `COC(=O)Nc1nc2cc(C(=O)c3cccs3)ccc2[nH]1`, the result with A2780 [1], in the experiment with A2780 [3], in the experiment with A2780 [4], in the experiment with A2780 [6] and in the experiment on A2780 [8] was Active. Besides, the inhibition entry in experiment [2], in [5] and in experiment [7] was “Active” in each case.
Consider `CCc1c2c(nc3ccc(OC(=O)N4CCC(N5CCCCC5)CC4)cc13)-c1cc3c(c(=O)n1C2)COC(=O)[C@]3(O)CC` [IRINOTECAN], for which the inhibition in vivo at 45 mg/kg in the experiment with HT-29 came to 64%. Also, the values for the Time in [9] and in experiment [10] were 79 days and 67 days, respectively.

The values are drawn from ChEMBL document CHEMBL5678806, “NMS-P937, an orally available, specific small-molecule polo-like kinase 1 inhibitor with antitumor activity in solid and hematologic malignancies” (Mol Cancer Ther, 2012).
